From ChEMBL document CHEMBL5724801, “EUbOPEN Chemogenomics Library - Multiplex” (2024)
Where “and” joins values, the source holds several entries; their conditions need not be identical. Equal entries are not always repeated.

System: Fibroblast
Assay: Multiplex assay against human fibroblast
Assay type: toxicity, cell-based
Procedure, shortened: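 Live cells carried four stains from seeding: Hoechst33342, BioTracker Green Microtubule Cytoskeleton Dye, MitoTracker Red and Annexin V Alexa Fluor 680. They were imaged on a CQ1 microscope at 37°C and 5% CO2 after compound addition. Using CellPathfinder machine-learning gating, cells were split into Hoechst high-intensity objects or normal cells, normal cells into healthy, pyknosed or fragmented nuclei, and pyknosed cells into mitotic or apoptotic; tubulin, mitochondrial-mass and membrane-permeability phenotypes are per cents of healthy-nucleus cells.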

[1] = 12 h, 1 µM, compound concentration 1 uM
[2] = 12 h, 10 µM, compound concentration 10 uM
[3] = 24 h, 1 µM, compound concentration 1 uM
[4] = 24 h, 10 µM, compound concentration 10 uM
[5] = 48 h, 1 µM, compound concentration 1 uM
[6] = 48 h, 10 µM, compound concentration 10 uM

For CCOC(=O)c1c(/C(C#N)=C\N)c2ccc(Cl)c(Cl)c2n1C, the “Population Fragmented Nuclei (%)” value [1] was 11.86% and 4.52%, the “Population Healthy Nuclei (%)” value [1] was 64.41% and 76.92% and the “Population Hoechst High Intensity Objects (%)” value [1] was 0%. The “Population Membrane Permeable-Phenotype (%)” value [1] was 0% and 2.94%, the “Population Mitochondria Different-Phenotype (%)” value [1] was 11.84% and 14.71% and the “Population Mitotic Cells (%)” value [1] was 96.43% and 85.37%. The “Population Normal (%)” value [1] was 100%, the “Population Pyknosed Nuclei (%)” value [1] was 23.73% and 18.55% and the “Population Tubulin-Different-Phenotype (%)” value [1] was 10.53% and 18.82%. For the same molecule, the “Total Cell Count” value [1] was 118 and 221, the “Population Apoptotic (%)” value [2] was 24.32% and 12.77% and the “Population Fragmented Nuclei (%)” value [2] was 10.92% and 3.83%. For the same molecule, the “Population Healthy Nuclei (%)” value [2] was 67.82% and 76.17%, the “Population Hoechst High Intensity Objects (%)” value [2] was 0% and the “Population Membrane Permeable-Phenotype (%)” value [2] was 4.24% and 1.12%. For the same molecule, the “Population Mitochondria Different-Phenotype (%)” value [2] was 3.39% and 7.82%, the “Population Mitotic Cells (%)” value [2] was 75.68% and 87.23% and the “Population Normal (%)” value [2] was 100%. The “Population Pyknosed Nuclei (%)” value [2] was 21.26% and 20%, the “Population Tubulin-Different-Phenotype (%)” value [2] was 15.25% and 16.2% and the “Total Cell Count” value [2] was 174 and 235. For the same molecule, the “Population Apoptotic (%)” value [3] was 0% and 20.83%, the “Population Fragmented Nuclei (%)” value [3] was 7.25% and 3.83% and the “Population Healthy Nuclei (%)” value [3] was 72.46% and 85.96%. The “Population Hoechst High Intensity Objects (%)” value [3] was 0%, the “Population Membrane Permeable-Phenotype (%)” value [3] was 4% and 1.98% and the “Population Mitochondria Different-Phenotype (%)” value [3] was 3% and 6.93%. The “Population Mitotic Cells (%)” value [3] was 100% and 79.17%, the “Population Normal (%)” value [3] was 100% and the “Population Pyknosed Nuclei (%)” value [3] was 20.29% and 10.21%. The “Population Tubulin-Different-Phenotype (%)” value [3] was 11% and 18.81%, the “Total Cell Count” value [3] was 138 and 235 and the “Population Apoptotic (%)” value [4] was 14.81% and 20.59%. The “Population Fragmented Nuclei (%)” value [4] was 8.02% and 1.27%, the “Population Healthy Nuclei (%)” value [4] was 77.54% and 84.39% and the “Population Hoechst High Intensity Objects (%)” value [4] was 0%. For the same molecule, the “Population Membrane Permeable-Phenotype (%)” value [4] was 3.45% and 2.5%, the “Population Mitochondria Different-Phenotype (%)” value [4] was 4.14% and 7% and the “Population Mitotic Cells (%)” value [4] was 85.19% and 79.41%. For the same molecule, the “Population Normal (%)” value [4] was 100%, the “Population Pyknosed Nuclei (%)” value [4] was 14.44% and 14.35% and the “Population Tubulin-Different-Phenotype (%)” value [4] was 11.03% and 18.5%. The “Total Cell Count” value [4] was 187 and 237, the “Population Apoptotic (%)” value [5] was 40% and 25% and the “Population Fragmented Nuclei (%)” value [5] was 12.18% and 3.67%. The “Population Healthy Nuclei (%)” value [5] was 84.62% and 91.43%, the “Population Hoechst High Intensity Objects (%)” value [5] was 0% and the “Population Membrane Permeable-Phenotype (%)” value [5] was 0% and 2.68%. The “Population Mitotic Cells (%)” value [5] was 60% and 75%, the “Population Normal (%)” value [5] was 100% and the “Population Pyknosed Nuclei (%)” value [5] was 3.21% and 4.9%. The “Population Tubulin-Different-Phenotype (%)” value [5] was 7.58% and 20.98%, the “Total Cell Count” value [5] was 156 and 245 and the “Population Apoptotic (%)” value [6] was 44.44% and 21.05%. The “Population Fragmented Nuclei (%)” value [6] was 8.78% and 2.61%, the “Population Healthy Nuclei (%)” value [6] was 86.83% and 89.13% and the “Population Hoechst High Intensity Objects (%)” value [6] was 0%. The “Population Membrane Permeable-Phenotype (%)” value [6] was 0.56% and 2.93%, the “Population Mitochondria Different-Phenotype (%)” value [6] was 11.24% and 1.95% and the “Population Mitotic Cells (%)” value [6] was 55.56% and 78.95%. For the same molecule, the “Population Normal (%)” value [6] was 100%, the “Population Pyknosed Nuclei (%)” value [6] was 4.39% and 8.26% and the “Total Cell Count” value [6] was 205 and 230.
